Data from ChEMBL document CHEMBL4311931, “Controlling cellular distribution of drugs with permeability modifying moieties” (Medchemcomm, 2019).

Columns and labels:
Histamine H3 receptor [1] = molecular target: T1, Histamine H3 receptor (Homo sapiens, UniProt Q9Y5N1); assay: Displacement of [3H]Nalpha-methylhistamine from recombinant human histamine H3 receptor after 60 mins by scintillation counting method
Histamine H3 receptor [2] = molecular target: T1, Histamine H3 receptor; assay: Agonist activity at human H3 receptor expressed in CHOK1 cells incubated for 10 mins by HTRF assay; assay type: cell-based
Histamine H3 receptor [3] = molecular target: T1, Histamine H3 receptor; assay: Antagonist activity at human H3 receptor expressed in CHOK1 cells incubated for 10 mins by HTRF assay; assay type: cell-based
[4] = Permeability of compound in 5% DMSO after 7 hrs by PAMPA; assay type: ADME; details: read-out: permeability
[5] = molecular target: Bromodomain-containing protein 2 (Homo sapiens, UniProt P25440); assay: Inhibition of BRD2 (unknown origin) by TR-FRET assay
[6] = molecular target: Bromodomain-containing protein 3 (Homo sapiens, UniProt Q15059); assay: Inhibition of BRD3 (unknown origin) by TR-FRET assay
[7] = molecular target: T2, Bromodomain-containing protein 4 (Homo sapiens, UniProt O60885); assay: Inhibition of BRD4 (unknown origin) by TR-FRET assay
[8] = molecular target: T2, Bromodomain-containing protein 4; assay: Inhibition of BRD4 in human […] cells transfected with HPV-E2 assessed as transrepression of HPV-long control region by luciferase reporter assay; assay type: cell-based
[9] = Ratio of drug concentration in unbound HEK293 cell to media; assay type: ADME; details: human
Summary of the method: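 In HEK293 cells, Kpuu combines compound binding (fu,HEK) with intracellular accumulation (Kp, cell-to-media concentration ratio). Values are the geometric mean of at least two duplicate runs.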

[10] = molecular target: T2, Bromodomain-containing protein 4; assay: Inhibition of BRD4 in human MX1 cells assessed as decrease in cell proliferation after 3 days by Celltiter-Glo assay relative to parent compound; assay type: cell-based
Summary of the method: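 MX-1 breast cancer cells were treated for a 3-day proliferation assay and read out by CellTiter-Glo. Each EC50 is the geometric mean of at least two duplicate runs. The fold change is the ratio of the result to that of (+)-JQ1.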

[11] = molecular target: T2, Bromodomain-containing protein 4; assay: Inhibition of BRD4 in luciferase expressing human […] cells transfected with HPV-E2 assessed as transrepression of HPV-long control region by luciferase reporter assay relative to parent compound
Summary of the method: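 In-cell target engagement was read in an engineered H1299-derived luciferase reporter system. Each EC50 is the geometric mean of at least two duplicate runs. The fold change is the ratio to (+)-JQ1.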

Bromodomain-containing protein 3, sequence (Q15059 whole entry): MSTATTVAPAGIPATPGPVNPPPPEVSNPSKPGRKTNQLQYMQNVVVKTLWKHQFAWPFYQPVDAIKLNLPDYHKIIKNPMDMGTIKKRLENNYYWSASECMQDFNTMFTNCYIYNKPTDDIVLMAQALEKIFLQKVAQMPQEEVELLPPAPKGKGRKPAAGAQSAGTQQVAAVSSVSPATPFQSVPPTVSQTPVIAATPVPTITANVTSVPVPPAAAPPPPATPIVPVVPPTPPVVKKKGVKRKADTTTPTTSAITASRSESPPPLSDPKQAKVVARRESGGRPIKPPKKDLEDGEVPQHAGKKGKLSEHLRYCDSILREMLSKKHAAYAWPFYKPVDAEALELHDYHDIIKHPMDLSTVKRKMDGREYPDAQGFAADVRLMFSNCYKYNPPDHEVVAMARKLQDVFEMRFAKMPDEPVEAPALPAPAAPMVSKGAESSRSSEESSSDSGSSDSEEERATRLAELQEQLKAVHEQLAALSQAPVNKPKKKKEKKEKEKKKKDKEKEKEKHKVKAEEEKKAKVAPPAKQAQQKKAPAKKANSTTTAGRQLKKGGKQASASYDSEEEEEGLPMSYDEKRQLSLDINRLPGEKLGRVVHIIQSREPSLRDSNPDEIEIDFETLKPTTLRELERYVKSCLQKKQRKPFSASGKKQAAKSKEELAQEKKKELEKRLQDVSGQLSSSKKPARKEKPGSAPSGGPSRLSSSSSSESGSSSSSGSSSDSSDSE
Bromodomain-containing protein 2, sequence (P25440 whole entry): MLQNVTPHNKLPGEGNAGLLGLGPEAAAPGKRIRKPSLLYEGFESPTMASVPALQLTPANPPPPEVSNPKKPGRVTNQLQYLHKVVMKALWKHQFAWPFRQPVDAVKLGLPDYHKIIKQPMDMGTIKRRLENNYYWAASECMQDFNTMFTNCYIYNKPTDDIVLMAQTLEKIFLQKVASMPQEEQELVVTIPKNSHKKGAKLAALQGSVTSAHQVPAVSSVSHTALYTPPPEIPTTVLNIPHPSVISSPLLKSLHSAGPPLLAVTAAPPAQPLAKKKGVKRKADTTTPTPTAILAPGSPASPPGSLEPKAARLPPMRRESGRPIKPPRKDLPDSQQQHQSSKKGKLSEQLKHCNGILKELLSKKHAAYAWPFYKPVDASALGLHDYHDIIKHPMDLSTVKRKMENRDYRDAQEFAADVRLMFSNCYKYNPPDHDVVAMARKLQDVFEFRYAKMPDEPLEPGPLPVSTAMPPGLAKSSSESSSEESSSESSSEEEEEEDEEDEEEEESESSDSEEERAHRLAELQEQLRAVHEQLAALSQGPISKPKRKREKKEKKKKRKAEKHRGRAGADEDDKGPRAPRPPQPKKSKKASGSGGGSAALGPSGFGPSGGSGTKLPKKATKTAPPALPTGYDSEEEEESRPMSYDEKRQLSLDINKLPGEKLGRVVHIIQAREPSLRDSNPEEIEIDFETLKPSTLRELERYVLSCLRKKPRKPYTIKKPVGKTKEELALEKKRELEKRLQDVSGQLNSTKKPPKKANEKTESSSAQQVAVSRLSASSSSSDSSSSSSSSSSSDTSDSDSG
T1 sequence (Q9Y5N1 whole entry): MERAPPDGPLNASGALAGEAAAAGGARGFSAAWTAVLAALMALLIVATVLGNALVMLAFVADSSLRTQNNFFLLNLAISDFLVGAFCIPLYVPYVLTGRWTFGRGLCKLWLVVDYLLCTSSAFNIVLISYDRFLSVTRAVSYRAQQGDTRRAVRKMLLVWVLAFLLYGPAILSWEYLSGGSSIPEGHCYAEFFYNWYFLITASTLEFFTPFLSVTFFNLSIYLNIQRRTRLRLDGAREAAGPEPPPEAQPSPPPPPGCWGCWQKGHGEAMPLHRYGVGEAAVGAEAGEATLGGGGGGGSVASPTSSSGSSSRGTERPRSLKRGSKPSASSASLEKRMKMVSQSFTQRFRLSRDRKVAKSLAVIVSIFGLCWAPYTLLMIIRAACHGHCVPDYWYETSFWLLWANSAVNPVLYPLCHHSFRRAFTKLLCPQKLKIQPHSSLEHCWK

Compound | Ki (Histamine H3 receptor [1]) [nM] | EC50 (Histamine H3 receptor [2]) [nM] | IC50 (Histamine H3 receptor [3]) [nM] | Papp at 7 h [4] [×10⁻⁶ cm/s] | IC50 [5] [nM] | IC50 [6] [nM] | IC50 [7] [nM] | EC50 [8] [nM] | Ratio [9] | fold change (FC) [10] | fold change (FC) [11]
Cc1nn(CCOCCOCCNC(=O)CS(=O)(=O)O)cc1-c1ccc2cc(CCN3CCC[C@H]3C)ccc2n1 | 5.6 | > 3000 | 45 | – | – | – | – | – | – | – | –
Cc1nn(CCOCCOCCN)cc1-c1ccc2cc(CCN3CCC[C@H]3C)ccc2n1 | 0.7 | > 3000 | 1 | 0.0246 | – | – | – | – | – | – | –
Cc1nn(CCOCCOCCNC(=O)OC(C)(C)C)cc1-c1ccc2cc(CCN3CCC[C@H]3C)ccc2n1 | 1.5 | > 3000 | 41 | 0.873 | – | – | – | – | – | – | –
Cc1nn(CCOCCOCCNC(=O)C2C(C(=O)O)C(C(=O)O)C2C(=O)O)cc1-c1ccc2cc(CCN3CCC[C@H]3C)ccc2n1 (stereo partly specified) | 25.4 | > 3000 | 150 | 0.0131 | – | – | – | – | – | – | –
Cc1sc2c(c1C)C(c1ccc(Cl)cc1)=N[C@@H](CC(=O)NCCOCCOCCNC(=O)C1C(C(=O)O)C(C(=O)O)C1C(=O)O)c1nnc(C)n1-2 (stereo partly specified) | – | – | – | – | 997 | 456 | > 10000 | > 10000 | 0.0359 | > 50 | > 50
Cc1sc2c(c1C)C(c1ccc(Cl)cc1)=N[C@@H](CC(=O)NCCOCCOCCN)c1nnc(C)n1-2 | – | – | – | 0.0146 | 16 | 7 | 2480 | 8490 | 0.0695 | 17.2 | > 50
Cc1sc2c(c1C)C(c1ccc(Cl)cc1)=N[C@@H](CC(=O)NCCOCCOCCNC(=O)CS(=O)(=O)O)c1nnc(C)n1-2 | – | – | – | – | 78 | 78 | > 10000 | > 10000 | 0.0219 | > 50 | > 50
Cc1nn(CCOCCOCCNC(=O)CCCCCC2(C)C(/C=C/C=C/C=C3/N(CCCS(=O)(=O)O)c4ccc(S(=O)(=O)O)cc4C3(C)C)=[N+](CCCS(=O)(=O)[O-])c3ccc(S(=O)(=O)O)cc32)cc1-c1ccc2cc(CCN3CCC[C@H]3C)ccc2n1 (stereo partly specified) | 1.9 | 88 | 13 | 0.284 | – | – | – | – | – | – | –
Cc1sc2c(c1C)C(c1ccc(Cl)cc1)=N[C@@H](CC(=O)NCCOCCOCCNC(=O)CCCCCC1(C)C(/C=C/C=C/C=C3/N(CCCS(=O)(=O)O)c4ccc(S(=O)(=O)O)cc4C3(C)C)=[N+](CCCS(=O)(=O)[O-])c3ccc(S(=O)(=O)O)cc31)c1nnc(C)n1-2 (stereo partly specified) | – | – | – | – | > 45000 | > 20500 | 9110 | > 10000 | 0.0064 | > 50 | > 50
Cc1sc2c(c1C)C(c1ccc(Cl)cc1)=N[C@@H](CC(=O)NCCOCCOCCNC(=O)OC(C)(C)C)c1nnc(C)n1-2 | – | – | – | 6.22 | 35 | 42 | 526 | 718 | 0.168 | 3.65 | 11.2
